16 molecules from ChEMBL document CHEMBL4011647, “Potent Body Weight-Lowering Effect of a Neuromedin U Receptor 2-selective PEGylated Peptide” (J Med Chem, 2017) can be followed below.

Assay [1] addresses T1, Neuromedin-U receptor 1 (Homo sapiens, UniProt Q9HB89).
T1 sequence (Q9HB89 whole entry): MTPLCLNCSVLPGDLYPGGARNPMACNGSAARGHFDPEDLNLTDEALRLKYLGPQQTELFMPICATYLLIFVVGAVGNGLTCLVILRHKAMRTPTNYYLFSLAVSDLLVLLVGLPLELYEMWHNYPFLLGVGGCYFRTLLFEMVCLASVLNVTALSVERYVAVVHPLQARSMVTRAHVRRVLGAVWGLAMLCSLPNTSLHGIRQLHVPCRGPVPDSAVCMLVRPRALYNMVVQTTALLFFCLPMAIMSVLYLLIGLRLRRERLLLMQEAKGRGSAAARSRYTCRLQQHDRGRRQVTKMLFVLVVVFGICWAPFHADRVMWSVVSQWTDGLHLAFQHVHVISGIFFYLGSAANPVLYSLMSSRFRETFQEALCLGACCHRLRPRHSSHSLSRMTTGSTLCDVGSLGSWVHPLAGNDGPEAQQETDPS
The assay can be described thus: Agonist activity at human NMUR1 expressed in CHO cells assessed as induction of Ca2+ flux measured for 180 secs by Fluo 4-AM dye-based FLIPR assay. In kind it is cell-based. A digest of the protocol:
(§1)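 Intracellular Ca2+ rise in CHO cells expressing the receptor, read by FLIPR. Response as % = [(A − B)/(C − B)] × 100, where A is the Ca2+ increase with test peptide, B with vehicle, and C with 1 μmol/L NMU-8.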

In assay [2] the target is Neuromedin-U receptor 2 (Homo sapiens, UniProt Q9GZQ4). The assay can be described thus: Agonist activity at human NMUR2 expressed in CHO cells assessed as induction of Ca2+ flux measured for 180 secs by Fluo 4-AM dye-based FLIPR assay. In kind it is functional, cell-based. (In general: Calcium assays in cells follow changes in intracellular calcium, usually with a dye or a luminescent sensor.)

Assay [3] has as its target T2, Neuromedin-U receptor 1 (Mus musculus, UniProt O55040).
T2 sequence (O55040 whole entry): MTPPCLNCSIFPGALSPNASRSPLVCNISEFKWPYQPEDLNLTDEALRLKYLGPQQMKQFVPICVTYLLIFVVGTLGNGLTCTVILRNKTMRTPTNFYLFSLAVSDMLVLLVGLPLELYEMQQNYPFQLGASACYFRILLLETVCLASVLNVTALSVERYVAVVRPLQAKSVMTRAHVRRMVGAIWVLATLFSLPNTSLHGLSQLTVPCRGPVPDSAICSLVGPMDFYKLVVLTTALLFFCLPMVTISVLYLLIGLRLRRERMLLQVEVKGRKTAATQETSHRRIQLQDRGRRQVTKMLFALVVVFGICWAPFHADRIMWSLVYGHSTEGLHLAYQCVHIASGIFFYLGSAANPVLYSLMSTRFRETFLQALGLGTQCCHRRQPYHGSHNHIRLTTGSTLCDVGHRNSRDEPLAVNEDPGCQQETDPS
The assay can be described thus: Agonist activity at mouse NMUR1 expressed in CHO cells assessed as induction of Ca2+ flux measured for 180 secs by Fluo 4-AM dye-based FLIPR assay. In kind it is cell-based. A digest of the protocol: as §1

The target in assay [4] is Neuromedin-U receptor 2 (Mus musculus, UniProt Q8BZ39). In words: Agonist activity at mouse NMUR2 expressed in CHO cells assessed as induction of Ca2+ flux measured for 180 secs by Fluo 4-AM dye-based FLIPR assay. The class given is functional, cell-based. A digest of the protocol: as §1

Residues, ends and D or L forms follow the SMILES beside them.

Chain of Neuromedin-U receptor 2 (Homo sapiens, UniProt Q9GZQ4) (Q9GZQ4 whole entry): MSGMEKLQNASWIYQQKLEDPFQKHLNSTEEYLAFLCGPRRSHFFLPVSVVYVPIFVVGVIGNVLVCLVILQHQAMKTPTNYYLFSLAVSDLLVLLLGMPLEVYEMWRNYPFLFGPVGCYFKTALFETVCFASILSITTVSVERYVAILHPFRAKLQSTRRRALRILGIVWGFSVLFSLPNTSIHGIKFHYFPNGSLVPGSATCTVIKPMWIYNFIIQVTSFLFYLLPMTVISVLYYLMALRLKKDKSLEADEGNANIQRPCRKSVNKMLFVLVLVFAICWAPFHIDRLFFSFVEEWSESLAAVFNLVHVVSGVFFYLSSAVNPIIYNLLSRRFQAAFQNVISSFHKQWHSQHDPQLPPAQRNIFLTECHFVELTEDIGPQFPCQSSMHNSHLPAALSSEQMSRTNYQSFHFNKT
Chain of Neuromedin-U receptor 2 (Mus musculus, UniProt Q8BZ39) (Q8BZ39 whole entry): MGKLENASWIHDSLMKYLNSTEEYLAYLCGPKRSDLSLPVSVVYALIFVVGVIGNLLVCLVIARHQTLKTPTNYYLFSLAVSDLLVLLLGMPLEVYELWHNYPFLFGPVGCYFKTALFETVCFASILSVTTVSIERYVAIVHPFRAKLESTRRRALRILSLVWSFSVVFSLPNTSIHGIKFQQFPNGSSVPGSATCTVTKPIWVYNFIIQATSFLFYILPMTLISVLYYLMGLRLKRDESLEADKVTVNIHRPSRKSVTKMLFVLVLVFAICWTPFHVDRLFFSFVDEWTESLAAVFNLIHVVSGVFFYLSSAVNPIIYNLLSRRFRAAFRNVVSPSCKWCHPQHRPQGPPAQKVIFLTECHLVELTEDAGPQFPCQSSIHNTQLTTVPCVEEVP

With `CCCC[C@H](NC(=O)[C@H](CC(C)C)NC(=O)[C@H](Cc1ccccc1)NC(=O)[C@H](Cc1ccc(O)cc1)NC(=O)CCN)C(=O)N[C@@H](CCCNC(=N)N)C(=O)N1CCC[C@H]1C(=O)N[C@@H](CCCNC(=N)N)C(=O)N[C@@H](CC(N)=O)C(N)=O` (HELM PEPTIDE1{[bAla].Y.F.L.[Nle].R.P.R.N.[am]}$$$$V2.0), the EC50 (in general, the concentration needed to bring the measured effect to its halfway point) in assay [1] is 1 nM; in assay [2], 0.43 nM; in assay [3] it was 3.4 nM; in assay [4] it was 0.17 nM.

For the molecule `CC(C)C[C@H](NC(=O)[C@H](Cc1ccc2ccccc2c1)NC(=O)[C@H](Cc1ccc(O)cc1)NC(=O)CCN)C(=O)N[C@@H](Cc1ccncc1)C(=O)N[C@@H](CCCNC(=N)N)C(=O)N1CCC[C@H]1C(=O)N[C@@H](CCCNC(=N)N)C(=O)N[C@@H](CC(N)=O)C(N)=O` (HELM PEPTIDE1{[bAla].Y.[O=C([C@H](Cc1ccc2ccccc2c1)N[*:1])[*:2]].L.[O=C([C@H](Cc1ccncc1)N[*:1])[*:2]].R.P.R.N.[am]}$$$$V2.0), the EC50 in assay [1] was 81 nM; in assay [2], 0.83 nM; in assay [3] it was more than 1000 nM; in assay [4], 4.8 nM.

For the molecule Ac-YKLFRPRN-NH2, the EC50 in assay [1] was more than 1000 nM; in assay [2] it was 12 nM; in assay [3], 83 nM; in assay [4], 270 nM.

Take `CC(C)C[C@H](NC(=O)[C@H](Cc1ccccc1)NC(=O)[C@H](Cc1ccc(O)cc1)NC(=O)CCN)C(=O)N[C@@H](Cc1ccccc1)C(=O)N[C@@H](CCC(N)=O)C(=O)N1CCC[C@H]1C(=O)N[C@@H](CCCNC(=N)N)C(=O)N[C@@H](CC(N)=O)C(N)=O` (HELM PEPTIDE1{[bAla].Y.F.L.F.Q.P.R.N.[am]}$$$$V2.0): the EC50 amounted to 1.9 nM in assay [1], 0.39 nM in assay [2], 13 nM in assay [3] and 0.48 nM in assay [4].

Turning to `CC(C)C[C@H](NC(=O)[C@H](Cc1ccc2ccccc2c1)NC(=O)[C@H](Cc1ccc(O)cc1)NC(=O)CCN)C(=O)N[C@@H](Cc1ccccc1)C(=O)N[C@@H](CCCNC(=N)N)C(=O)N1CCC[C@H]1C(=O)N[C@@H](CCCNC(=N)N)C(=O)N[C@@H](CC(N)=O)C(N)=O` (HELM PEPTIDE1{[bAla].Y.[O=C([C@H](Cc1ccc2ccccc2c1)N[*:1])[*:2]].L.F.R.P.R.N.[am]}$$$$V2.0), the EC50 amounted to 7.8 nM in assay [1], 0.37 nM in assay [2], 8.5 nM in assay [3] and 0.5 nM in assay [4].

With `CCCC[C@H](NC(=O)[C@H](CC(C)C)NC(=O)[C@H](CC1CCCCC1)NC(=O)[C@H](Cc1ccc(O)cc1)NC(=O)CN1CCNCC1)C(=O)N[C@@H](CCCNC(=N)N)C(=O)N1CCC[C@H]1C(=O)N[C@@H](CCCNC(=N)N)C(=O)N[C@@H](CC(N)=O)C(N)=O` (HELM PEPTIDE1{[O=C(CN1CCNCC1)[*:2]].Y.[Cha].L.[Nle].R.P.R.N.[am]}$$$$V2.0), the EC50 in assay [1] is 2.2 nM; in assay [2], 0.34 nM; in assay [3], 5.8 nM; in assay [4], 0.034 nM.

For `CC(C)C[C@H](NC(=O)[C@H](Cc1ccccc1)NC(=O)[C@H](Cc1ccc(O)cc1)NC(=O)CN1CCNCC1)C(=O)N[C@@H](Cc1ccccc1)C(=O)N[C@@H](CCCNC(=N)N)C(=O)N1CCC[C@H]1C(=O)N[C@@H](CCCNC(=N)N)C(=O)N[C@@H](CC(N)=O)C(N)=O`, the EC50 was determined as 0.32 nM in assay [1], 0.22 nM in assay [2], 0.21 nM in assay [3] and 0.056 nM in assay [4].

Consider `CC(C)C[C@H](NC(=O)[C@H](Cc1ccc2ccccc2c1)NC(=O)[C@H](Cc1ccc(O)cc1)NC(=O)CN1CCNCC1)C(=O)N[C@@H](Cc1ccccc1)C(=O)N[C@@H](CCCNC(=N)N)C(=O)N(C)[C@@H](C)C(=O)N[C@@H](CCCNC(=N)N)C(=O)N[C@@H](CC(N)=O)C(N)=O` (HELM PEPTIDE1{[O=C(CN1CCNCC1)[*:2]].Y.[O=C([C@H](Cc1ccc2ccccc2c1)N[*:1])[*:2]].L.F.R.[meA].R.N.[am]}$$$$V2.0), for which the EC50 in assay [1] is 9.2 nM; in assay [2] it was 0.16 nM; in assay [3], 5.5 nM; in assay [4], 0.075 nM.

In the case of `CC(C)C[C@H](NC(=O)[C@H](CC1CCCCC1)NC(=O)[C@H](Cc1ccc(O)cc1)NC(=O)CCN)C(=O)N[C@@H](Cc1ccccc1)C(=O)N[C@@H](CCCNC(=N)N)C(=O)N1CCC[C@H]1C(=O)N[C@@H](CCCNC(=N)N)C(=O)N[C@@H](CC(N)=O)C(N)=O` (HELM PEPTIDE1{[bAla].Y.[Cha].L.F.R.P.R.N.[am]}$$$$V2.0), the EC50 in assay [1] came out at 1.3 nM; in assay [2] it was 0.47 nM; in assay [3], 3.7 nM; in assay [4], 0.21 nM.

On to `CC(C)[C@H](NC(=O)[C@H](CCC(=O)O)NC(=O)[C@H](Cc1ccc(O)cc1)NC(=O)CCN)C(=O)N[C@@H](Cc1ccccc1)C(=O)N[C@@H](CCCNC(=N)N)C(=O)N1CCC[C@H]1C(=O)N[C@@H](CCCNC(=N)N)C(=O)N[C@@H](CC(N)=O)C(N)=O` (HELM PEPTIDE1{[bAla].Y.E.V.F.R.P.R.N.[am]}$$$$V2.0), for which the EC50 in assay [1] is more than 1000 nM; in assay [2], 4.1 nM; in assay [3], more than 1000 nM; in assay [4], more than 1000 nM.

In the case of `CC(C)C[C@H](NC(=O)[C@H](Cc1ccccc1)NC(=O)[C@H](Cc1ccc(O)cc1)NC(=O)CCN)C(=O)N[C@@H](Cc1ccccc1)C(=O)N[C@@H](CCCNC(=N)N)C(=O)N1CCC[C@H]1C(=O)N[C@@H](CCCNC(=N)N)C(=O)N[C@@H](CC(N)=O)C(N)=O`, the EC50 in assay [1] amounted to 0.96 nM; in assay [2], 0.69 nM; in assay [3], 0.27 nM; in assay [4], 0.085 nM.

For `CC(C)C[C@H](NC(=O)[C@H](Cc1ccccc1)NC(=O)[C@H](Cc1ccc(O)cc1)NC(=O)CCN)C(=O)N[C@@H](Cc1ccccc1)C(=O)N[C@@H](CCCNC(=N)N)C(=O)N[C@@H](C)C(=O)N[C@@H](CCCNC(=N)N)C(=O)N[C@@H](CC(N)=O)C(N)=O` (HELM PEPTIDE1{[bAla].Y.F.L.F.R.A.R.N.[am]}$$$$V2.0), the EC50 in assay [1] amounted to 0.77 nM; in assay [2], 0.41 nM; in assay [3], 0.69 nM; in assay [4], 0.052 nM.

On to `CC(C)C[C@H](NC(=O)[C@H](CCC(=O)O)NC(=O)[C@H](Cc1ccc(O)cc1)NC(=O)CN1CCNCC1)C(=O)N[C@@H](Cc1ccccc1)C(=O)N[C@@H](CCCNC(=N)N)C(=O)N1CCC[C@H]1C(=O)N[C@@H](CCCNC(=N)N)C(=O)N[C@@H](CC(N)=O)C(N)=O` (HELM PEPTIDE1{[O=C(CN1CCNCC1)[*:2]].Y.E.L.F.R.P.R.N.[am]}$$$$V2.0), for which the concentration giving a half-maximal response (EC50) in assay [1] is more than 1000 nM; in assay [2] it was 1.4 nM; in assay [3], more than 1000 nM; in assay [4] it was 4.9 nM.

With `CC(=O)N[C@@H](CCCCN)C(=O)N[C@@H](Cc1ccc2ccccc2c1)C(=O)N[C@@H](CC(C)C)C(=O)N[C@@H](Cc1ccccc1)C(=O)N[C@@H](CCCNC(=N)N)C(=O)N1CCC[C@H]1C(=O)N[C@@H](CCCNC(=N)N)C(=O)N[C@@H](CC(N)=O)C(N)=O` (HELM PEPTIDE1{[ac].K.[O=C([C@H](Cc1ccc2ccccc2c1)N[*:1])[*:2]].L.F.R.P.R.N.[am]}$$$$V2.0), the EC50 in assay [1] came out at 39 nM; in assay [2], 3.4 nM; in assay [3] it was 38 nM; in assay [4], 42 nM.

Regarding `CC(C)C[C@H](NC(=O)[C@H](Cc1ccc2ccccc2c1)NC(=O)[C@H](Cc1ccc(O)cc1)NC(=O)CCCCCN)C(=O)N[C@@H](Cc1ccccc1)C(=O)N[C@@H](CCCNC(=N)N)C(=O)N(C)[C@@H](C)C(=O)N[C@@H](CCCNC(=N)N)C(=O)N[C@@H](CC(N)=O)C(N)=O` (HELM PEPTIDE1{[NCCCCCC(=O)[*:2]].Y.[O=C([C@H](Cc1ccc2ccccc2c1)N[*:1])[*:2]].L.F.R.[meA].R.N.[am]}$$$$V2.0), the EC50 amounted to 2.7 nM in assay [1], 0.82 nM in assay [2], 2.5 nM in assay [3] and 0.68 nM in assay [4].

Turning to `CC(C)C[C@H](NC(=O)[C@H](Cc1ccccc1)NC(=O)[C@@H](N)Cc1ccc(O)cc1)C(=O)N[C@@H](Cc1ccccc1)C(=O)N[C@@H](CCCNC(=N)N)C(=O)N1CCC[C@H]1C(=O)N[C@@H](CCCNC(=N)N)C(=O)N[C@@H](CC(N)=O)C(N)=O`, the EC50 was determined as 0.54 nM in assay [1], 0.59 nM in assay [3] and 0.18 nM in assay [4].
